Calls of active or inactive are those of the source. The rule behind the calls is not given here.
Assays:
[1] = tested on: HeLa; experiment: Induction of apoptosis in human HeLa cells assessed as increase in caspase-3 activity by measuring pNA release level at 32 uM incubated for 4 hrs using c-DEVD-pNA substrate by colorimetric assay; format: functional
Summary of the method: (§1)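 HeLa cells in DMEM with 10% FBS were exposed for 4 h (fixed 24 or 32 level for 8 h). Staurosporine for 4 h served as the positive control. Cells were lysed at 4 °C for 10 min and centrifuged, and supernatant protein was measured by Bradford. Caspase-3 activity was read colorimetrically as nmol pNA/min/mL, with treated/untreated OD ratios. Values are means ± SD of three independent experiments in triplicate.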

[2] = tested on: A549; experiment: Cytotoxicity against human A549 cells assessed as reduction in cell viability using compound addition to cell culture cells in lag phase of growth and incubated for 48 hrs by MTT assay; format: functional, cell-based; conditions: Homo sapiens, A549, 48 h; read-out: IC50
[3] = tested on: HeLa; experiment: Cytotoxicity against human HeLa cells assessed as reduction in cell viability using compound addition to cell culture cells in lag phase of growth and incubated for 48 hrs by MTT assay; format: functional, cell-based; conditions: Homo sapiens, HeLa, 48 h; read-out: IC50
[4] = tested on: Vero; experiment: Cytotoxicity against African green monkey Vero cells assessed as reduction in cell viability using compound addition to cell culture cells in lag phase of growth and incubated for 48 hrs by MTT assay; format: cell-based, Chlorocebus sabaeus; conditions: Chlorocebus sabaeus, Vero, 48 h; read-out: IC50
[5] = tested on: HeLa; experiment: Cytotoxicity against human HeLa cells assessed as reduction in cell viability using compound addition to cell culture cells in log phase of growth and incubated for 48 hrs by MTT assay; format: functional, cell-based; conditions: Homo sapiens, HeLa, 48 h; read-out: IC50
[6] = tested on: MCF7; experiment: Ratio of IC50 for cytotoxicity against human MCF7 cells incubated for 48 hrs to IC50 for cytotoxicity against human MCF7 cells incubated for 72 hrs; format: functional
[7] = tested on: HeLa; experiment: Induction of apoptosis in human HeLa cells assessed as increase in caspase-3 activity by measuring pNA release level at 24 uM incubated for 4 hrs using c-DEVD-pNA substrate by colorimetric assay; format: functional; summary of the method: as §1
[8] = tested on: A549; experiment: Cytotoxicity against human A549 cells assessed as reduction in cell viability using compound addition to cell culture cells in log phase of growth and incubated for 48 hrs by MTT assay; format: functional, cell-based; conditions: Homo sapiens, A549, 48 h; read-out: IC50
[9] = tested on: MCF7; experiment: Cytotoxicity against human MCF7 cells assessed as reduction in cell viability using compound addition to cell culture cells in lag phase of growth and incubated for 48 hrs by MTT assay; format: functional, cell-based; conditions: Homo sapiens, MCF7, 48 h; read-out: IC50
[10] = tested on: MCF7 (Homo sapiens); experiment: Ratio of IC50 for cytotoxicity against human MCF7 cells incubated for 48 hrs to IC50 for cytotoxicity against human MCF7 cells incubated for 72 hrs
[11] = tested on: Vero; experiment: Cytotoxicity against African green monkey Vero cells assessed as reduction in cell viability using compound addition to cell culture cells in log phase of growth and incubated for 48 hrs by MTT assay; format: cell-based, Chlorocebus sabaeus; conditions: Chlorocebus sabaeus, Vero, 48 h; read-out: IC50
[12] = tested on: HeLa; experiment: Induction of apoptosis in human HeLa cells assessed as […] by measuring pNA release level at 32 uM incubated for 8 hrs using c-DEVD-pNA substrate by colorimetric assay; format: functional, cell-based; summary of the method: as §1
[13] = tested on: MCF7 (Homo sapiens); experiment: Ratio of IC50 for cytotoxicity against human MCF7 cells incubated for 48 hrs to IC50 for cytotoxicity against human MCF7 cells incubated for 72 hrs; remark: listed apart in the source
[14] = tested on: HeLa; experiment: Induction of apoptosis in human HeLa cells assessed as increase in caspase-3 activity by measuring pNA release level at 16 uM incubated for 4 hrs using c-DEVD-pNA substrate by colorimetric assay; format: functional; summary of the method: as §1
[15] = tested on: HeLa; experiment: Induction of apoptosis in human HeLa cells assessed as increase in caspase-3 activity by measuring pNA release level at 12 uM incubated for 4 hrs using c-DEVD-pNA substrate by colorimetric assay; format: functional; summary of the method: as §1
[16] = tested on: MCF7; experiment: Cytotoxicity against human MCF7 cells assessed as reduction in cell viability using compound addition to cell culture cells in log phase of growth and incubated for 48 hrs by MTT assay; format: functional, cell-based; conditions: Homo sapiens, MCF7, 48 h; read-out: IC50
[17] = tested on: HeLa; experiment: Induction of apoptosis in human HeLa cells assessed as increase in caspase-3 activity by measuring pNA release level at 8 uM incubated for 4 hrs using c-DEVD-pNA substrate by colorimetric assay; format: functional; summary of the method: as §1

CCC(=O)OCC1=C(C)C[C@H]([C@@H](C)[C@H]2CC[C@H]3[C@@H]4C[C@H]5O[C@]56[C@@H](O)C=CC(=O)[C@]6(C)[C@H]4CC[C@]23C)OC1=O
Activity [1]: 1.67 nmol/min/mL
IC50 [2]: 1.6 µM
IC50 [3]: 1.6 µM
IC50 [4]: 0.9 µM
IC50 [5]: 1.1 µM
Ratio IC50 [6]: >3
Activity [7]: 1.9 nmol/min/mL
IC50 [8]: 2.1 µM
IC50 [9]: 2.3 µM
Ratio IC50 [10]: >3
IC50 [11]: 1 µM
Activity [12]: Active
Ratio IC50 [13]: >3
Activity [14]: 1.02 nmol/min/mL
Activity [15]: 0.52 nmol/min/mL
IC50 [16]: 1.2 µM
Activity [17]: 0.52 nmol/min/mL

CNc1ccccc1C(=O)OCC1=C(C)C[C@H]([C@@H](C)[C@H]2CC[C@H]3[C@@H]4C[C@H]5O[C@]56[C@@H](O)C=CC(=O)[C@]6(C)[C@H]4CC[C@]23C)OC1=O
IC50 [2]: 3.7 µM
IC50 [3]: 1.6 µM
IC50 [4]: 1.2 µM
IC50 [5]: 4.2 µM
Ratio IC50 [6]: >3
IC50 [8]: 4.7 µM
IC50 [9]: 1.6 µM
Ratio IC50 [10]: >3
IC50 [11]: 1.6 µM
Ratio IC50 [13]: >3
IC50 [16]: 1 µM

CC1=C(C=O)C(=O)O[C@@H]([C@@H](C)[C@H]2CC[C@H]3[C@@H]4C[C@H]5O[C@]56[C@@H](O)C=CC(=O)[C@]6(C)[C@H]4CC[C@]23C)C1
IC50 [2]: 15.7 µM
IC50 [3]: 6.5 µM
IC50 [4]: 4.4 µM
IC50 [5]: 10.9 µM
Ratio IC50 [6]: >3
IC50 [8]: 13.5 µM
IC50 [9]: 3.7 µM
Ratio IC50 [10]: >3
IC50 [11]: 3.6 µM
Ratio IC50 [13]: >3
IC50 [16]: 2.1 µM

CC1=C(COC(=O)c2ccoc2)C(=O)O[C@@H]([C@@H](C)[C@H]2CC[C@H]3[C@@H]4C[C@H]5O[C@]56[C@@H](OC(=O)c5ccoc5)C=CC(=O)[C@]6(C)[C@H]4CC[C@]23C)C1
IC50 [2]: 3.6 µM
IC50 [3]: 2.9 µM
IC50 [4]: 0.9 µM
IC50 [5]: 3.8 µM
Ratio IC50 [6]: >3
IC50 [8]: 3.8 µM
IC50 [9]: 1.5 µM
Ratio IC50 [10]: >3
IC50 [11]: 0.9 µM
Ratio IC50 [13]: >3
IC50 [16]: 1.7 µM

CCCC(=O)OCC1=C(C)C[C@H]([C@@H](C)[C@H]2CC[C@H]3[C@@H]4C[C@H]5O[C@]56[C@@H](OC(=O)CCC)C=CC(=O)[C@]6(C)[C@H]4CC[C@]23C)OC1=O
Activity [1]: 1.7 nmol/min/mL
IC50 [2]: 2.8 µM
IC50 [3]: 1.9 µM
IC50 [4]: 1.6 µM
IC50 [5]: 1.6 µM
Activity [7]: 0.88 nmol/min/mL
IC50 [8]: 1.9 µM
IC50 [9]: 1 µM
IC50 [11]: 0.7 µM
Activity [12]: Active
Activity [14]: 0.93 nmol/min/mL
Activity [15]: 0.61 nmol/min/mL
IC50 [16]: 1 µM
Activity [17]: 0.15 nmol/min/mL

CCC(=O)OCC1=C(C)C[C@H]([C@@H](C)[C@H]2CC[C@H]3[C@@H]4C[C@H]5O[C@]56[C@@H](OC(=O)CC)C=CC(=O)[C@]6(C)[C@H]4CC[C@]23C)OC1=O
Activity [1]: 1.7 nmol/min/mL
IC50 [2]: 2.6 µM
IC50 [3]: 2.1 µM
IC50 [4]: 1.5 µM
IC50 [5]: 1.1 µM
Activity [7]: 1.6 nmol/min/mL
IC50 [8]: 4.1 µM
IC50 [9]: 2.4 µM
IC50 [11]: 0.8 µM
Activity [12]: Active
Activity [14]: 2.3 nmol/min/mL
Activity [15]: 1.1 nmol/min/mL
IC50 [16]: 1.1 µM
Activity [17]: 0.58 nmol/min/mL

CCCC(=O)OCC1=C(C)C[C@H]([C@@H](C)[C@H]2CC[C@H]3[C@@H]4C[C@H]5O[C@]56[C@@H](O)C=CC(=O)[C@]6(C)[C@H]4CC[C@]23C)OC1=O
Activity [1]: 1.33 nmol/min/mL
IC50 [2]: 2.6 µM
IC50 [3]: 1.9 µM
IC50 [4]: 0.7 µM
IC50 [5]: 1.2 µM
Activity [7]: 1.24 nmol/min/mL
IC50 [8]: 2.2 µM
IC50 [9]: 2.4 µM
IC50 [11]: 0.5 µM
Activity [12]: Active
Activity [14]: 1.22 nmol/min/mL
Activity [15]: 0.72 nmol/min/mL
IC50 [16]: 1 µM
Activity [17]: 0.54 nmol/min/mL

CCCCCCCC(=O)OCC1=C(C)C[C@H]([C@@H](C)[C@H]2CC[C@H]3[C@@H]4C[C@H]5O[C@]56[C@@H](OC(=O)CCCCCCC)C=CC(=O)[C@]6(C)[C@H]4CC[C@]23C)OC1=O
IC50 [2]: > 40 µM
IC50 [3]: 33.8 µM
IC50 [4]: 3.3 µM
IC50 [5]: > 40 µM
Ratio IC50 [6]: >3
IC50 [8]: > 40 µM
IC50 [9]: 23.8 µM
Ratio IC50 [10]: >3
IC50 [11]: 18.3 µM
Ratio IC50 [13]: >3
IC50 [16]: 33.5 µM

CC1=C(COC(=O)c2cccc3ccccc23)C(=O)O[C@@H]([C@@H](C)[C@H]2CC[C@H]3[C@@H]4C[C@H]5O[C@]56[C@@H](O)C=CC(=O)[C@]6(C)[C@H]4CC[C@]23C)C1
IC50 [2]: 6.4 µM
IC50 [3]: 2 µM
IC50 [4]: 0.4 µM
IC50 [5]: 3.5 µM
Ratio IC50 [6]: >3
IC50 [8]: 13.7 µM
IC50 [9]: 0.9 µM
Ratio IC50 [10]: >3
IC50 [11]: 0.6 µM
Ratio IC50 [13]: >3
IC50 [16]: 2.2 µM

CC1=C(CO)C(=O)O[C@@H]([C@@H](C)[C@H]2CC[C@H]3[C@@H]4C[C@H]5O[C@]56[C@@H](O)C=C[C@@H](O)[C@]6(C)[C@H]4CC[C@]23C)C1
IC50 [2]: > 40 µM
IC50 [3]: 15.8 µM
IC50 [4]: 7.1 µM
IC50 [5]: 17.5 µM
Ratio IC50 [6]: >3
IC50 [8]: 17.3 µM
IC50 [9]: 16.8 µM
Ratio IC50 [10]: >3
IC50 [11]: 6 µM
Ratio IC50 [13]: >3
IC50 [16]: 7.5 µM

CC1=C(CO)C(=O)O[C@@H]([C@@H](C)[C@H]2CC[C@H]3[C@@H]4C[C@H]5O[C@]56[C@@H](O)[C@@H](N(Cc5ccccc5)Cc5ccccc5)CC(=O)[C@]6(C)[C@H]4CC[C@]23C)C1
IC50 [2]: 40 µM
IC50 [3]: 22.2 µM
IC50 [4]: 32.9 µM
IC50 [5]: > 40 µM
Ratio IC50 [6]: >3
IC50 [8]: > 40 µM
IC50 [9]: 15.4 µM
Ratio IC50 [10]: >3
IC50 [11]: 15.6 µM
Ratio IC50 [13]: >3
IC50 [16]: 18.5 µM

CC1=C(CO)C(=O)O[C@@H]([C@@H](C)[C@H]2CC[C@H]3[C@@H]4C[C@@H](O)[C@]5(C=O)C=CC(=O)[C@]5(C)[C@H]4CC[C@]23C)C1
IC50 [5]: > 40 µM
Ratio IC50 [6]: >3
IC50 [8]: > 40 µM
Ratio IC50 [10]: >3
IC50 [11]: > 40 µM
Ratio IC50 [13]: >3
IC50 [16]: > 40 µM

CC1=C(COC(=O)CBr)C(=O)O[C@@H]([C@@H](C)[C@H]2CC[C@H]3[C@@H]4C[C@H]5O[C@]56[C@@H](O)C=CC(=O)[C@]6(C)[C@H]4CC[C@]23C)C1
IC50 [2]: 3.9 µM
IC50 [3]: 2.1 µM
IC50 [4]: 1.1 µM
IC50 [5]: 4.9 µM
Ratio IC50 [6]: >3
IC50 [8]: 4.8 µM
IC50 [9]: 1.2 µM
Ratio IC50 [10]: >3
IC50 [11]: 1.6 µM
Ratio IC50 [13]: >3
IC50 [16]: 0.9 µM

CC1=C(C)C(=O)O[C@@H]([C@@H](C)[C@H]2CC[C@H]3[C@@H]4C[C@H]5O[C@]56[C@@H](O)CC[C@@H](O)[C@]6(C)[C@H]4CC[C@]23C)C1
IC50 [2]: > 40 µM
IC50 [3]: > 40 µM
IC50 [4]: > 40 µM
IC50 [5]: > 40 µM
IC50 [8]: > 40 µM
IC50 [9]: > 40 µM
IC50 [11]: > 40 µM
IC50 [16]: > 40 µM

CC1=C(COC(=O)c2ccoc2)C(=O)O[C@@H]([C@@H](C)[C@H]2CC[C@H]3[C@@H]4C[C@H](Cl)[C@]5(O)[C@@H](O)C=CC(=O)[C@]5(C)[C@H]4CC[C@]23C)C1
IC50 [2]: > 40 µM
IC50 [3]: > 40 µM
IC50 [4]: 30.6 µM
IC50 [5]: > 40 µM
IC50 [8]: > 40 µM
IC50 [9]: 33.5 µM
IC50 [11]: 31.2 µM
IC50 [16]: 28.6 µM
